Variants at the floor of the assay were thinned out.
B1: tRNA (parent)
chain: GUUCCGUUGGCGUAAUGGUAACGCGUCUCCCUCCUAAGGAGAAGACUGCGGGUUCGAGUCCCGUACGGAACG

Variants of: B1
Assay: yeast fitness relative to wild type (ratio to wild type); higher = fitter; tRNA-Arg(CCU), competitive growth, 37 C, YPD
Procedure, shortened: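 Changes in genotype frequencies gave Darwinian fitness relative to wild type. Frequencies were read by 100-nucleotide paired-end sequencing of gene amplicons before and after pooled Saccharomyces cerevisiae strains, carrying tRNA-Arg(CCU) gene variants at the native locus, were competed in YPD at 37°C for 24 hours in six replicates. A genotype was kept only with ≥ 100 starting reads, and estimates < 0.5 were set to 0.5.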

| Variant | yeast fitness |
| --- | --- |
| GUUACGUUGGCGUAAUAGUAACGCGUCUCCCUCCUAAGGAAAAGACUGCGGGUUCGAGUCCCGUACAGAACG [C4A G17A G41A G67A] | ≤ 0.5 |
| GUUACGUUAGCGUAAUGCUAAAGCGUCUCCCUCCUAAGGAGAAGACUGCCGGUUCGAGUCCCGUCCGGAACG [C4A G9A G18C C22A G50C A65C] | ≤ 0.5 |
| GUUACGUUGGCCUAAUGGCAAUGGGUCUCCCUCCUAAGGAGAUGACUGCGGGUUCGAGUCACGUACGGAACG [C4A G12C U19C C22U C24G A43U C61A] | ≤ 0.5 |
| GUUACGUUGGCGUAAUAGUAAAGCGUCUCCAUACUAAGGAGAAGACUGAGGGUUCGAGUCCCGUACGGAACG [C4A G17A C22A C31A C33A C49A] | 0.525 |
| GUUACGUUGGCGUAAUCGUAACCCGUCUCCCUCCUAAGGAGAAGCCUGCGGGUUCGAGUCCCGUACGGAACG [C4A G17C G23C A45C] | 0.527 |
| GUUACGUUGGCGUAAUAGUAACGCGUCUCCCUCCUAAGGAAAAGACUGCGGGUUCGAGUCCCGUACGGAACG [C4A G17A G41A] | 0.525 |
| GUUACGUUGGCGUAAUGGUAACACGUCUCCCUCCUAAGGAGAAGACUGCGGGUUCGAGUCCCGUACGGAACG [C4A G23A] | 0.89 |
| GUUACGUUGGCGUAAUGGUAACAGGUCUCCCUCCUAAGGAGAAGACUGCGGGUUCGAGUCCCGUACGGAACG [C4A G23A C24G] | ≤ 0.5 |
| GUUACGUUGGCGUAAUAGUAACGCGUCUCCCUCCUAAGGAAAAGACUGCGGGUUCGAGUCCCGUAUGGAACG [C4A G17A G41A C66U] | 0.508 |
| GUUACGUUCGCGUAAUGGUAACGCGUCUCCAUCCUAAGGAAAAGACUGCGGGUUCGAGUCCCGUACGGAACG [C4A G9C C31A G41A] | 0.773 |
| GUUACGUUGCUGUAAUGGUAACGCGUUUCCCUCCUAAGGAGAAGUCUGCGGGUUCGAGUGCCGUACGGAACG [C4A G10C C11U C27U A45U C60G] | ≤ 0.5 |
| GUUACGUUGGCGUAAUGCUAACGCGUCUACAUCCUAAGGAGAAGACUGCGGGUUCGGGUCCCGUACGGAACG [C4A G18C C29A C31A A57G] | ≤ 0.5 |
| GUUACGUUGGCGUAAUAGUAACGCGUCUCCCUCCUAAGGAGAAGACUGCGGGUUCGAGUGCCGUACGGAGCG [C4A G17A C60G A70G] | ≤ 0.5 |
| GUUACGUUGGCGUAAUGGUAACACCUCUCCCUCCUAAGGAGAAGACUGCGAGUUCGAGUCCCGUACGGAACG [C4A G23A G25C G51A] | 0.607 |
| GUUACGUUGGCGUAAUGCUAACGCGUCUACAUCCUAAGGAGAAGACUGCGGGUUCGAGUCCCGUAUGGAACG [C4A G18C C29A C31A C66U] | ≤ 0.5 |
| GUUACGUUGGCGUAAUGGUAACACGUCUCCCUGCUAAGGAGAAGACUGCGGGUUCGAGUCCCCUUCGGAACG [C4A G23A C33G G63C A65U] | ≤ 0.5 |
| GUUACGUUAGCGUAAUGGUAACGCGUCUCCCUCCUAAGGAGAACACUGCGAGUUCGACACCCGUACGGAACG [C4A G9A G44C G51A G58C U59A] | ≤ 0.5 |
| GUUACGUUGGCGUAAUGGUAACACGUCUUCCUCGUAACGAGAAGACUGCGGGUUCGAGUCCCGUACGGAACG [C4A G23A C29U C34G G38C] | ≤ 0.5 |
| GUUACGUUGGCGUAAUGGUAACACGUCUCCGUCCUAAGGCGAAGACUGCGGGUUCGAGUCCCGUACGGAACG [C4A G23A C31G A40C] | 0.52 |

| Variant | yeast fitness |
| --- | --- |
| GUUACGUUGACGUAAUGGUAACGCGUCACCCUCCUAAGGAGAAGACUGCGGGUUGGAGUCCCGUACGGAACG [C4A G10A U28A C55G] | ≤ 0.5 |
| GUUACGUUGGCAUAAAGGUAACGCGUCUCCCUCCUAAGGAGAAGACUGCGAGUACGAGUCCCGUACGGAACG [C4A G12A U16A G51A U54A] | 0.542 |
| GUUACGUUCGGGUAAUGGUAACGCGUCUCCCUCCUAAGGAGAAGACUGCGGGUUCGAGUCCCGUACGGAACG [C4A G9C C11G] | ≤ 0.5 |
| GUUACGUUGGCGUAAUAGUAGCGGGUCUCCCUCCUAAGGAGAAGACUGCGGGUUCGAGUCCCGUACAGAGCG [C4A G17A A21G C24G G67A A70G] | ≤ 0.5 |
| GUUACGUUGGCGUAAUGAUAACGCGUAUCCCUCCUACGGAGAAGACUGCGGGUUCAAGUCCCGUACGUAACG [C4A G18A C27A A37C G56A G68U] | ≤ 0.5 |
| GUUACGUUGGCGUAAUGAUAAUGCGUCUCCCUCCUAAGGAGAACAUUGUGGGUUCGAGUCCCGUACGGAACG [C4A G18A C22U G44C C46U C49U] | ≤ 0.5 |
| GUUACGUUGGCGUAAUCGUGACGCGUCUCCGUCCUACGGAGAAGACUGCGGGUUCGAGUCCCGUACGGAACG [C4A G17C A20G C31G A37C] | ≤ 0.5 |
| GUUACGUUGGCGUAAUGGUAACACGUCUCCGUCCUAAGGCGAAGACUCCGGGUUCGAGUCCCGUAAGGAACG [C4A G23A C31G A40C G48C C66A] | ≤ 0.5 |
| GUUACGUUGGCGUAAUCGUAACGCGUCUCCCUCCUAAGGAGAAGACUGCGGGUUCAAGUCCCGUACGGAACG [C4A G17C G56A] | ≤ 0.5 |
| GUUACGUUAGCGUAAUGGUAACGUGUCUCUCUCCUGAGGAGAAGACUGCGGGUUCGGAUCCCAUAUGGAACG [C4A G9A C24U C30U A36G A57G G58A G63A C66U] | ≤ 0.5 |
| GUUACGUUGGCCUAAUGGCAACGGGUCUCCCUCCUAAGGAGAUGACUGCGGGUCCGAGUCACGUACGGAACG [C4A G12C U19C C24G A43U U54C C61A] | ≤ 0.5 |
| GUUACGUUAGCGUAAUGGUAACGUGUCUCUCUCCUGAGGAGAAGACUGCGGGUUCGGAUCCCAUACGGAACG [C4A G9A C24U C30U A36G A57G G58A G63A] | ≤ 0.5 |
| GUUACGUUAGCGUAAAGGUAACGCGUCUCCCUCCUAAGGGGAAGAUUGCGGGUUCGAGUCCGGUACGGUACG [C4A G9A U16A A40G C46U C62G A69U] | ≤ 0.5 |
| GUUACGUUGGCGUAAUCGUAACGCGUCUCCGUCCUACGGAGAAGACUGCGGGUUCGAGUCCCGUACGGAACG [C4A G17C C31G A37C] | 0.748 |
| GUUACGUUGGCGUAAUAGUAACGCGUCUCCCUCCUAAGGAGUAGACUGCGGGUUGGAGUCCCGUACGGAACG [C4A G17A A42U C55G] | ≤ 0.5 |
| GUUACGUUGGCGUAAUGCUAACGUGUCUUCCUCAUAAGGAGAAGACUGCGGGUUCGAGUCCCGUACGGAACG [C4A G18C C24U C29U C34A] | 0.592 |
| GUUACGUUGGCGUAAUGAUAACGCGUCUCCCUCCUAAGGAGAAGACUGCGGGUUCGAGGCCCGUACGGAACG [C4A G18A U59G] | 0.657 |
| GUUACGUUGGCGUAAUGCUAACGCGUCUACAUCCUAAGGAGAAGACUGCGGGUUCGAGUCCCGUACGGACCG [C4A G18C C29A C31A A70C] | ≤ 0.5 |
